Assay results published in ChEMBL document CHEMBL3091406, “Design and synthesis of novel antimicrobials with activity against Gram-positive bacteria and mycobacterial species, including M. tuberculosis” (2013).
In brackets after ≈: the same amount, converted by molar mass.

Tests used:
Format in all cases: functional
Escherichia coli = experiment: Antibacterial activity against Escherichia coli […] by CLSI method
Bacillus cereus = experiment: Antibacterial activity against Bacillus cereus by CLSI method
Staphylococcus aureus = experiment: Antibacterial activity against Staphylococcus aureus ATCC 29213 by CLSI method
[1] = tested on: Mycolicibacterium smegmatis; experiment: Antimycobacterial activity against Mycobacterium smegmatis
[2] = tested on: Mycolicibacterium fortuitum; experiment: Antimycobacterial activity against Mycobacterium fortuitum
How it was run: (§1)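 MIC in Middlebrook 7H9 broth with 10% OADC; strains from University of Wisconsin-La Crosse culture collection; rifampin as positive control; reported MIC is compiled from geometric means of three separate runs.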

[3] = tested on: Mycolicibacterium smegmatis; experiment: Ratio of rifampin MIC to compound MIC for Mycobacterium smegmatis
[4] = tested on: Mycobacterium tuberculosis; experiment: Ratio of ethambutol MIC to compound MIC for Mycobacterium tuberculosis H37Rv after 7 days by BacTiter-Glo method
[5] = tested on: Mycobacterium tuberculosis; experiment: Antimycobacterial activity against Mycobacterium tuberculosis H37Rv after 7 days by BacTiter-Glo method; details: 168 h
How it was run: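 Strain H37Rv in 384-well plates, Middlebrook 7H12 broth with palmitate and 0.5% BSA; compounds diluted in medium to 2× final concentration; inoculum 1-2 × 10⁵ CFU/mL; amikacin positive control on every plate; 7 days at 37 °C, ~95% humidity; compound autofluorescence pre-read (ex 535/em 590 nm); BacTiter-Glo reagent added, 20 min room temperature, luminescence read.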

Mycobacterium kansasii = experiment: Antimycobacterial activity against Mycobacterium kansasii; how it was run: as §1
Mycobacteroides chelonae = experiment: Antimycobacterial activity against Mycobacterium chelonae; how it was run: as §1
Mycobacterium avium = experiment: Antimycobacterial activity against Mycobacterium avium; how it was run: as §1
[6] = tested on: Mycobacterium intracellulare; experiment: Antimycobacterial activity against Mycobacterium intracellulare; how it was run: as §1

CCOC(=O)/C=C\Sc1ccc(C(C)(C)C)cc1
MIC (Escherichia coli): > 128 µg/mL
MIC (Bacillus cereus): > 128 µg/mL
MIC (Staphylococcus aureus): > 128 µg/mL
MIC [1]: 16 µg/mL (≈ 60.5 µM)

CC(C)(C)c1ccc(C(=O)/C=C/C(=O)O)cc1
MIC (Escherichia coli): > 128 µg/mL
MIC [2]: > 125 µg/mL
MIC (Staphylococcus aureus): 32 µg/mL (≈ 138 µM)
MIC [1]: > 128 µg/mL

CC(C)(C)c1ccc(S/C=C\C(=O)NC2CC2)cc1
MIC (Escherichia coli): > 128 µg/mL
MIC (Bacillus cereus): > 128 µg/mL
MIC (Staphylococcus aureus): > 128 µg/mL
MIC [1]: > 128 µg/mL

CCOC(=O)/C=C\C(=O)c1ccc(C(C)(C)C)cc1
Ratio [3]: 8
MIC (Escherichia coli): > 128 µg/mL
MIC [2]: 8 µg/mL (≈ 30.7 µM)
Ratio [4]: 1.5
MIC [5]: 0.8 µg/mL (≈ 3.07 µM)
MIC (Bacillus cereus): 8 µg/mL (≈ 30.7 µM)
MIC (Mycobacterium kansasii): 64 µg/mL (≈ 246 µM)
MIC (Mycobacteroides chelonae): 16 µg/mL (≈ 61.5 µM)
MIC (Mycobacterium avium): 32 µg/mL (≈ 123 µM)
MIC [6]: 8 µg/mL (≈ 30.7 µM)
MIC (Staphylococcus aureus): 4 µg/mL (≈ 15.4 µM)
MIC [1]: 8 µg/mL (≈ 30.7 µM)

CCOC(=O)/C=C/C(=O)c1ccc(C(C)(C)C)cc1
Ratio [3]: 8
MIC (Escherichia coli): > 128 µg/mL
MIC [2]: 4 µg/mL (≈ 15.4 µM)
Ratio [4]: 1.5
MIC [5]: 0.8 µg/mL (≈ 3.07 µM)
MIC (Bacillus cereus): 4 µg/mL (≈ 15.4 µM)
MIC (Mycobacterium kansasii): 32 µg/mL (≈ 123 µM)
MIC (Mycobacteroides chelonae): 8 µg/mL (≈ 30.7 µM)
MIC (Mycobacterium avium): 16 µg/mL (≈ 61.5 µM)
MIC [6]: 4 µg/mL (≈ 15.4 µM)
MIC (Staphylococcus aureus): 2 µg/mL (≈ 7.68 µM)
MIC [1]: 8 µg/mL (≈ 30.7 µM)

CCOC(=O)CCC(=O)c1ccc(C(C)(C)C)cc1
MIC (Escherichia coli): > 128 µg/mL
MIC [2]: > 128 µg/mL
MIC (Mycobacterium kansasii): > 128 µg/mL
MIC (Mycobacteroides chelonae): > 128 µg/mL
MIC (Mycobacterium avium): > 128 µg/mL
MIC [6]: > 128 µg/mL
MIC (Staphylococcus aureus): > 128 µg/mL
MIC [1]: > 128 µg/mL

CCOC(=O)CCCc1ccc(C(C)(C)C)cc1
MIC (Escherichia coli): > 128 µg/mL
MIC [2]: 32 µg/mL (≈ 129 µM)
MIC (Mycobacterium kansasii): 128 µg/mL (≈ 515 µM)
MIC (Mycobacteroides chelonae): 32 µg/mL (≈ 129 µM)
MIC (Mycobacterium avium): > 128 µg/mL
MIC [6]: > 128 µg/mL
MIC (Staphylococcus aureus): > 128 µg/mL
MIC [1]: 64 µg/mL (≈ 258 µM)

CC(C)=CCOC(=O)/C=C/C(=O)c1ccc(C(C)(C)C)cc1
MIC (Escherichia coli): > 128 µg/mL
MIC [2]: 64 µg/mL (≈ 213 µM)
MIC (Mycobacterium kansasii): > 128 µg/mL
MIC (Mycobacteroides chelonae): 32 µg/mL (≈ 107 µM)
MIC (Mycobacterium avium): > 128 µg/mL
MIC [6]: > 128 µg/mL
MIC (Staphylococcus aureus): 0.5 µg/mL (≈ 1.66 µM)
MIC [1]: > 128 µg/mL

CCOC(=O)/C=C/Cc1ccc(C(C)(C)C)cc1
MIC (Escherichia coli): > 128 µg/mL
MIC [2]: > 128 µg/mL
MIC (Mycobacterium kansasii): > 128 µg/mL
MIC (Mycobacteroides chelonae): > 128 µg/mL
MIC (Mycobacterium avium): > 128 µg/mL
MIC [6]: > 128 µg/mL
MIC (Staphylococcus aureus): 16 µg/mL (≈ 64.9 µM)
MIC [1]: > 128 µg/mL

CCOC(=O)c1ccccc1C(=O)c1ccc(C(C)(C)C)cc1
MIC (Escherichia coli): > 128 µg/mL
MIC [2]: > 128 µg/mL
MIC (Mycobacterium kansasii): > 128 µg/mL
MIC (Mycobacteroides chelonae): > 128 µg/mL
MIC (Mycobacterium avium): > 128 µg/mL
MIC [6]: > 128 µg/mL
MIC (Staphylococcus aureus): > 128 µg/mL
MIC [1]: > 128 µg/mL

CCOC(=O)/C=C\C(=O)c1cc2ccccc2s1
Ratio [3]: 16
MIC (Escherichia coli): 128 µg/mL (≈ 492 µM)
MIC [2]: 16 µg/mL (≈ 61.5 µM)
Ratio [4]: 3
MIC [5]: 0.4 µg/mL (≈ 1.54 µM)
MIC (Mycobacterium kansasii): 8 µg/mL (≈ 30.7 µM)
MIC (Mycobacteroides chelonae): 8 µg/mL (≈ 30.7 µM)
MIC (Mycobacterium avium): 16 µg/mL (≈ 61.5 µM)
MIC [6]: 4 µg/mL (≈ 15.4 µM)
MIC (Staphylococcus aureus): 1 µg/mL (≈ 3.84 µM)
MIC [1]: 4 µg/mL (≈ 15.4 µM)

CCOC(=O)CCSc1ccc(C(C)(C)C)cc1
MIC (Escherichia coli): > 128 µg/mL
MIC [2]: > 128 µg/mL
MIC (Bacillus cereus): > 128 µg/mL
MIC (Mycobacterium kansasii): > 128 µg/mL
MIC (Mycobacteroides chelonae): > 128 µg/mL
MIC (Mycobacterium avium): > 128 µg/mL
MIC [6]: > 128 µg/mL
MIC (Staphylococcus aureus): > 128 µg/mL
MIC [1]: > 128 µg/mL

CCOC(=O)C#CC(=O)c1ccc(C(C)(C)C)cc1
MIC (Escherichia coli): > 128 µg/mL
MIC [2]: > 128 µg/mL
MIC (Bacillus cereus): > 128 µg/mL
MIC (Mycobacterium kansasii): > 128 µg/mL
MIC (Mycobacteroides chelonae): > 128 µg/mL
MIC (Mycobacterium avium): > 128 µg/mL
MIC [6]: > 128 µg/mL
MIC (Staphylococcus aureus): > 128 µg/mL
MIC [1]: > 128 µg/mL

CCOC(=O)[C@@H]1C[C@H]1C(=O)c1ccc(C(C)(C)C)cc1
MIC (Escherichia coli): > 128 µg/mL
MIC [2]: 64 µg/mL (≈ 233 µM)
MIC (Staphylococcus aureus): 64 µg/mL (≈ 233 µM)
MIC [1]: 16 µg/mL (≈ 58.3 µM)

CCOC(=O)[C@@H]1O[C@H]1C(=O)c1ccc(C(C)(C)C)cc1
MIC (Escherichia coli): > 128 µg/mL
MIC [2]: > 128 µg/mL
MIC (Staphylococcus aureus): 32 µg/mL (≈ 116 µM)
MIC [1]: 128 µg/mL (≈ 463 µM)

CC(C)(C)c1ccc(S/C=C\C(=O)O)cc1
MIC (Escherichia coli): > 128 µg/mL
MIC (Bacillus cereus): 128 µg/mL (≈ 542 µM)
MIC (Staphylococcus aureus): > 128 µg/mL
MIC [1]: > 128 µg/mL

O=C(O)/C=C\Sc1nc2ccccc2s1
MIC (Escherichia coli): > 128 µg/mL
MIC (Bacillus cereus): > 128 µg/mL
MIC (Staphylococcus aureus): > 128 µg/mL
MIC [1]: > 128 µg/mL

CC(C)(C)c1ccc(S/C=C\C(=O)OCC2CC2)cc1
MIC (Escherichia coli): > 128 µg/mL
MIC (Bacillus cereus): 128 µg/mL (≈ 441 µM)
MIC (Staphylococcus aureus): > 128 µg/mL
MIC [1]: 16 µg/mL (≈ 55.1 µM)

CC(C)N(C(=O)/C=C\Sc1nc2ccccc2s1)C(C)C
MIC (Escherichia coli): > 128 µg/mL
MIC (Bacillus cereus): > 128 µg/mL
MIC (Staphylococcus aureus): > 128 µg/mL
MIC [1]: > 128 µg/mL

CC(C)(C)c1ccc(S/C=C\C(=O)Nc2ccccc2)cc1
MIC (Escherichia coli): > 128 µg/mL
MIC (Bacillus cereus): > 128 µg/mL
MIC (Staphylococcus aureus): > 128 µg/mL
MIC [1]: > 128 µg/mL

CN(C(=O)/C=C\Sc1ccc(C(C)(C)C)cc1)c1ccccc1
MIC (Escherichia coli): > 128 µg/mL
MIC (Bacillus cereus): > 128 µg/mL
MIC (Staphylococcus aureus): > 128 µg/mL
MIC [1]: 32 µg/mL (≈ 98.3 µM)

CNC(=O)/C=C\Sc1ccc(C(C)(C)C)cc1
MIC (Escherichia coli): > 128 µg/mL
MIC (Bacillus cereus): 128 µg/mL (≈ 513 µM)
MIC (Staphylococcus aureus): > 128 µg/mL
MIC [1]: > 128 µg/mL

CN(C)C(=O)/C=C\Sc1ccc(C(C)(C)C)cc1
MIC (Escherichia coli): > 128 µg/mL
MIC (Bacillus cereus): 16 µg/mL (≈ 60.7 µM)
MIC (Staphylococcus aureus): > 128 µg/mL
MIC [1]: 64 µg/mL (≈ 243 µM)

CC(C)N(C(=O)/C=C\Sc1ccc(C(C)(C)C)cc1)C(C)C
MIC (Escherichia coli): > 128 µg/mL
MIC (Bacillus cereus): > 128 µg/mL
MIC (Staphylococcus aureus): > 128 µg/mL
MIC [1]: 64 µg/mL (≈ 200 µM)

CC[C@@H](CO)NCCN[C@@H](CC)CO [ETHAMBUTOL]
MIC [5]: 1.2 µg/mL (≈ 5.87 µM)

NNC(=O)c1ccncc1 [ISONIAZID]
MIC [5]: 0.25 µg/mL (≈ 1.82 µM)

CO[C@H]1/C=C/O[C@@]2(C)Oc3c(C)c(O)c4c(O)c(c(/C=N/N5CCN(C)CC5)c(O)c4c3C2=O)NC(=O)/C(C)=C\C=C\[C@H](C)[C@H](O)[C@@H](C)[C@@H](O)[C@@H](C)[C@H](OC(C)=O)[C@@H]1C [RIFAMPIN]
MIC [2]: 32 µg/mL (≈ 38.9 µM)
MIC [5]: < 0.03 µg/mL
MIC (Mycobacterium kansasii): 0.5 µg/mL (≈ 0.608 µM)
MIC (Mycobacteroides chelonae): 32 µg/mL (≈ 38.9 µM)
MIC (Mycobacterium avium): 2 µg/mL (≈ 2.43 µM)
MIC [6]: 1 µg/mL (≈ 1.22 µM)
MIC [1]: 64 µg/mL (≈ 77.8 µM)

CN(C)[C@@H]1C(O)=C(C(N)=O)C(=O)[C@@]2(O)C(O)=C3C(=O)c4c(O)cccc4[C@@](C)(O)[C@H]3C[C@@H]12 [TETRACYCLINE]
MIC (Escherichia coli): 1 µg/mL (≈ 2.25 µM)
MIC (Staphylococcus aureus): 0.25 µg/mL (≈ 0.563 µM)
